These results are taken from ChEMBL document CHEMBL2429786, “New serotonin 5-HT1A receptor agonists endowed with antinociceptive activity in vivo” (J Med Chem, 2013).

The source made the active and inactive calls. No cut-off for these calls is given here. Where only a bound is given, the exact number is not on record here.

Series [1] addresses T1, Muscarinic acetylcholine receptor M2 (Homo sapiens) (UniProt P08172).
T1 sequence (whole entry): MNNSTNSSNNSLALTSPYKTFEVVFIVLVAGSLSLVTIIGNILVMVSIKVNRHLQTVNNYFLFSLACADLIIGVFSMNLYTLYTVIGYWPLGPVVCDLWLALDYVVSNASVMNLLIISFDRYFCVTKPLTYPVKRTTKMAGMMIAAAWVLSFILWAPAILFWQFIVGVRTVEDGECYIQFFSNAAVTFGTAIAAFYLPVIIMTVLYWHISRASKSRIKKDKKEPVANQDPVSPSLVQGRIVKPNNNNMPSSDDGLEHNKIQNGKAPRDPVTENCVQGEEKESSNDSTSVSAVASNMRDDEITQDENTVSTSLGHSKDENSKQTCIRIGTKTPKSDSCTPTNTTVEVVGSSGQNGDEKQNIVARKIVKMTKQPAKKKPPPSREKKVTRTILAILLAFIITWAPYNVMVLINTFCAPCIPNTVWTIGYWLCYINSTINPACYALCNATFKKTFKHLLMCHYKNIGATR
Description: Displacement of [3H]AF-DX 384 from muscarinic M2 receptor (unknown origin) at 1 uM after 60 mins.

The species named for a further series is Homo sapiens. Description: Displacement of [3H]CGP54626 from GABAB receptor (unknown origin) at 1 uM after 120 mins. (Displacement assays read how much labelled ligand stays bound in the presence of the test substance.)
For series [2], the system named is Mus musculus. Description: Antinociceptive activity in CD-1 mouse assessed as reduction of formalin-induced paw licking activity at 3 mg/kg, ip administered 15 mins prior to formalin-challenge measured after 5 mins in presence of 5-HT1A receptor antagonist WAY-100635. Format: functional, organism-based. Also on record: dose 3 mg/kg.
Series [3] deals with Mus musculus. Description: Antinociceptive activity in CD-1 mouse assessed as reduction of formalin-induced paw licking activity at 3 mg/kg, ip administered 15 mins prior to formalin-challenge measured after 5 mins. Format: functional, organism-based. More on the design: dose 3 mg/kg.
The next series has as its target Albumin (Homo sapiens, UniProt P02768). Briefly: Binding affinity to human serum albumin at 5 uM after 12 mins by HPLC-MS analysis relative to control. Format: ADME. As to conditions: isolated protein, 0.2 h.
Series [4] can be described thus: Intrinsic clearance in Sprague-Dawley rat liver microsomes at 1 to 5 uM by HPLC-MS analysis. As to conditions: read-out: CLH. The class given is ADME, Microsome. A digest of the protocol:
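Incubation mixtures pre-equilibrated at 37 °C with NADPH and MgCl2, then rat or human liver microsomes added to start the reaction. Aliquots were withdrawn and quenched at several time points, and percent parent remaining was measured by HPLC-MS and plotted against time. t1/2 was taken from the slope of peak area over time and used to calculate CLint.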
For orientation: Liver microsomes are vesicles of endoplasmic reticulum, rich in cytochrome P450 enzymes.

For series [5], the target named is T2, 5-hydroxytryptamine receptor 1A (Homo sapiens, UniProt P08908).
T2 sequence (P08908 whole entry): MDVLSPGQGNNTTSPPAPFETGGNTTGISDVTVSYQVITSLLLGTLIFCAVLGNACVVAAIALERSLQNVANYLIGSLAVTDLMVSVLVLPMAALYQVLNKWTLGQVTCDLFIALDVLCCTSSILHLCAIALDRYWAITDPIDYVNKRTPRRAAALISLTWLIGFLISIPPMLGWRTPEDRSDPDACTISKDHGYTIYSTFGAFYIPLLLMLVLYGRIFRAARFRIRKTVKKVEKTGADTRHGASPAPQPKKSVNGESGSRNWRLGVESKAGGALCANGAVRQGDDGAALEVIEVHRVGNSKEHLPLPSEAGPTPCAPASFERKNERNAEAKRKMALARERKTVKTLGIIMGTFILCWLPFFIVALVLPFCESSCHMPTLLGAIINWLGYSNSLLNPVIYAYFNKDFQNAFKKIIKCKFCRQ
Description: Agonist activity at human 5-HT1A receptor expressed in human HeLa cells assessed as inhibition of forskolin-stimulated cAMP formation after 10 mins by RIA. The class given is functional, cell-based. (Cyclic AMP is a second messenger, typically raised through Gs and lowered through Gi signalling.)

The target in series [6] is T3, 5-hydroxytryptamine receptor 1A (Rattus norvegicus, UniProt P19327).
T3 sequence (P19327 whole entry): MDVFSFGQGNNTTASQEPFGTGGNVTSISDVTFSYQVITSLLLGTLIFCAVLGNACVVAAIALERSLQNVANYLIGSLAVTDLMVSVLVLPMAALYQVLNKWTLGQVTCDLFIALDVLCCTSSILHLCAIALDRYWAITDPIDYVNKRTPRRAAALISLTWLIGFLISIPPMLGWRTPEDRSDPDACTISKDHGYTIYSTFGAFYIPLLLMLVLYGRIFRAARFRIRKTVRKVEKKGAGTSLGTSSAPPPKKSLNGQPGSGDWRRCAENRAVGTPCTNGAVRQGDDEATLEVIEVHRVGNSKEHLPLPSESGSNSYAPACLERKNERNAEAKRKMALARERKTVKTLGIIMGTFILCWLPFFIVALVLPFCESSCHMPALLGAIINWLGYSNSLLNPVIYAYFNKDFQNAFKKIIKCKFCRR
Description: Displacement of [3H]-8-OH-DPAT from 5-HT1A receptor in Sprague-Dawley rat cerebral cortex after 15 mins. The class given is tissue-based.

The target of series [7] is 5-hydroxytryptamine receptor 4 (Rattus norvegicus, UniProt Q62758). Description: Displacement of [3H]GR113808 from 5-HT4 receptor in Sprague-Dawley rat striatum after 30 mins.
Series [8] addresses T4, 5-hydroxytryptamine receptor 3A (Rattus norvegicus, UniProt P35563).
T4 sequence (P35563 whole entry): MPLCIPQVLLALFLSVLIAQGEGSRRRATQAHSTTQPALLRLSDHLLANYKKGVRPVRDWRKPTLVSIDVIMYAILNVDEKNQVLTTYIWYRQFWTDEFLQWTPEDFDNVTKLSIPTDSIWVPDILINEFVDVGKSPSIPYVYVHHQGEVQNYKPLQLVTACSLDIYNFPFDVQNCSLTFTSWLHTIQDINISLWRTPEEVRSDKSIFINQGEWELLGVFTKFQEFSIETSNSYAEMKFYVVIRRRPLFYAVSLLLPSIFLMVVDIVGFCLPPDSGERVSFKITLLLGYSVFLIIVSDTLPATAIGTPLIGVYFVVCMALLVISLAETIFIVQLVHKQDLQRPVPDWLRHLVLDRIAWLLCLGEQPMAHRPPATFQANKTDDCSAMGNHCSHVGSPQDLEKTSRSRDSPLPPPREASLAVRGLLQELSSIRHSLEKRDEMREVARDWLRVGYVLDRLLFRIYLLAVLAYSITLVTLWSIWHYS
Description: Displacement of [3H]LY 278584 from 5-HT3 receptor in Sprague-Dawley rat cerebral cortex after 30 mins. The class given is tissue-based.

For orientation: EC50 means the concentration giving half of the maximal effect. What is called Ki is the dissociation constant of the complex between target and ligand, obtained from inhibition or displacement.

Albumin, sequence (P02768 whole entry): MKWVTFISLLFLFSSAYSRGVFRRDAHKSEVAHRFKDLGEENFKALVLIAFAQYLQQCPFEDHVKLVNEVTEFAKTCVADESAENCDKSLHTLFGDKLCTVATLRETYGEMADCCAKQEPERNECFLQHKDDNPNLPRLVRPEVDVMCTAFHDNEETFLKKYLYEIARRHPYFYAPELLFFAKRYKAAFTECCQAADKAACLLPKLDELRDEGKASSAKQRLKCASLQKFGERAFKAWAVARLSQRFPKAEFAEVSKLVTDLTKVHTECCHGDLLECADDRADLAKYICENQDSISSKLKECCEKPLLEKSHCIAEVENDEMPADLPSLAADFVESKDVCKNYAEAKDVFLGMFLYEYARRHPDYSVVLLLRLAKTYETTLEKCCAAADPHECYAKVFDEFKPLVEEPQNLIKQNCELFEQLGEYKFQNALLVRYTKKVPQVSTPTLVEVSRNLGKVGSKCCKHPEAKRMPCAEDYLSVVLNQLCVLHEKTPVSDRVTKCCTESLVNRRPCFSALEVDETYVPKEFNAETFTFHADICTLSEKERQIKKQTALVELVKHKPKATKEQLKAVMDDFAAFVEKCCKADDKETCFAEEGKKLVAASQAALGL
5-hydroxytryptamine receptor 4, sequence (Q62758 whole entry): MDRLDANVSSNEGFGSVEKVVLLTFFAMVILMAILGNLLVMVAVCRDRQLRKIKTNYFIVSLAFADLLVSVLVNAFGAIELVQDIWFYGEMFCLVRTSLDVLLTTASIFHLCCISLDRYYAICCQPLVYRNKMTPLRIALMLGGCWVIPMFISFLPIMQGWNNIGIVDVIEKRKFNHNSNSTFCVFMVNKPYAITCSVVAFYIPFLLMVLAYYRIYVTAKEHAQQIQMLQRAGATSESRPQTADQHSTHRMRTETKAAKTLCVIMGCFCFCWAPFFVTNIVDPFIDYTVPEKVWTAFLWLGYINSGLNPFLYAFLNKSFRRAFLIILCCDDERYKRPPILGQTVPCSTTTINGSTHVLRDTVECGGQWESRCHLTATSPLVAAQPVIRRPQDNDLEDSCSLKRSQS

As for `CCOc1ccccc1OCCNCCCCN1C(=O)C2CCCN2C1=O.Cl` (stereo not given), the inhibition result (in series [1]; in the series listed under Homo sapiens) was “inactive” in each case. For the same compound, the outcome in the series with Mus musculus [2] was inactive. Besides, the outcome in the series with Mus musculus [3] was Active. The compound also showed an Activity on Albumin of 25%. Also, the CLint scaled at up to 5 µM in series [4] was determined as 107 mL/min/kg. Further, the EC50 in [5] stood at 19 nM. The Ki is 2.3 nM in series [6], greater than 1000 nM in series [7] and greater than 1000 nM in [8].
